How the values were obtained:
[1] = biological target: Substance-P receptor (Homo sapiens, UniProt P25103); experiment: Inhibitory activity against Tachykinin receptor 1 in human IM-9 cells using [125I]-labeled Boltan-Hunter substance P as radioligand; assay type: cell-based
[2] = biological target: Substance-P receptor (Cavia porcellus, UniProt P30547); experiment: Inhibitory activity against Tachykinin receptor 1 in guinea pig brain using [125I]-labeled Boltan-Hunter substance P as radioligand
Chain of Substance-P receptor (Cavia porcellus, UniProt P30547) (P30547 whole entry): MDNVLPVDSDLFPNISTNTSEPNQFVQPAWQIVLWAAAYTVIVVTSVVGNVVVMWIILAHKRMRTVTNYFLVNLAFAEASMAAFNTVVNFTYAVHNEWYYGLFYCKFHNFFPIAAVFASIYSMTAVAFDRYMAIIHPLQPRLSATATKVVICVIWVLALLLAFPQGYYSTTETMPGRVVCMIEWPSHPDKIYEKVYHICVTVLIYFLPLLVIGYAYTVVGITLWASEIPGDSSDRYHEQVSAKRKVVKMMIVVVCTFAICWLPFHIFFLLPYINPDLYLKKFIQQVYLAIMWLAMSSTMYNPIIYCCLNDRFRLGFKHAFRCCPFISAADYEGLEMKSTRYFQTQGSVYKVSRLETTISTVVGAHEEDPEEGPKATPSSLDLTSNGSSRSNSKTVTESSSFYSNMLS

[3] = biological target: Substance-P receptor (Rattus norvegicus, UniProt P14600); experiment: Inhibitory activity against Tachykinin receptor 1 in rat brain using [125I]-labeled Boltan-Hunter substance P as radioligand; assay type: tissue-based
Chain of Substance-P receptor (Rattus norvegicus, UniProt P14600) (P14600 whole entry): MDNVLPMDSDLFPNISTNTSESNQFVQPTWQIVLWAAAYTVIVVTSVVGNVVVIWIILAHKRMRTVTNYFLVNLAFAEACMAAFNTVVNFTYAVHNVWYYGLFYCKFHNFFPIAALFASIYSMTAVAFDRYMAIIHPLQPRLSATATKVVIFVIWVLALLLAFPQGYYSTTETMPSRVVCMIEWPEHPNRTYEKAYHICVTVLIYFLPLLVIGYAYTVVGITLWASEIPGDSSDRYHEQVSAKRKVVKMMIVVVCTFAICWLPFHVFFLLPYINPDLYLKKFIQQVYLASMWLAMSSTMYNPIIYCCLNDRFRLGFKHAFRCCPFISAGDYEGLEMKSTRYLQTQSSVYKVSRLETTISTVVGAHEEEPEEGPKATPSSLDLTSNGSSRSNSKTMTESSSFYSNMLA

[4] = biological target: Substance-P receptor (Mus musculus, UniProt P30548); experiment: Inhibitory activity against Tachykinin receptor 1 in mouse brain using [125I]-labeled Boltan-Hunter substance P as radioligand; assay type: tissue-based
Chain of Substance-P receptor (Mus musculus, UniProt P30548) (P30548 whole entry): as the sequence (P14600 whole entry) above, with M7V, I15T, V266I, E367D counted along it

[5] = tested on: U11 MG; experiment: In vitro inhibitory activity against P induced phosphatidyl inositol turnover in UC-11 MG Astrocytoma cells; assay type: functional, cell-based, Homo sapiens
Summary of the method: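 Human UC-11 MG astrocytoma cells; inhibition of substance P-induced phosphatidylinositol turnover; Ki in nM; mean of two determinations.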

[6] = biological target: T1, Neuromedin-K receptor (Rattus norvegicus, UniProt P16177); experiment: Inhibition of neurokinin B induced contraction of rat portal vein (RPV) tissue expressing Tachykinin receptor 3; assay type: functional; details: read-out: pA2 (converted)
T1 sequence (P16177 whole entry): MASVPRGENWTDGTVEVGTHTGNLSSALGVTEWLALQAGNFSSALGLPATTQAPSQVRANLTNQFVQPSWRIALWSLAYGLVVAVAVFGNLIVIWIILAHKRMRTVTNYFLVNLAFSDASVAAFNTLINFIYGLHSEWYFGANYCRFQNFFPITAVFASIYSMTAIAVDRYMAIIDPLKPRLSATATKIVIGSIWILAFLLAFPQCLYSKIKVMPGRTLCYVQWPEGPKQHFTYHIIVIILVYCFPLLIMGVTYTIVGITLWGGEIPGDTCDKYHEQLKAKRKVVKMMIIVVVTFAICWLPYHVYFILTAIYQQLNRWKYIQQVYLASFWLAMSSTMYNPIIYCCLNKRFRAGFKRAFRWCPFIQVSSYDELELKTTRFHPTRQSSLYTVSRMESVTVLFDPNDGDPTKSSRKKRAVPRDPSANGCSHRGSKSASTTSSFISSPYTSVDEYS

[7] = biological target: T2, Substance-K receptor (Oryctolagus cuniculus, UniProt P79218); experiment: Inhibition of neurokinin A induced contraction of rabbit pulmonary artery (RPA) tissue expressing Tachykinin receptor 2; assay type: functional, tissue-based; details: read-out: pA2 (converted)
T2 sequence (P79218 whole entry): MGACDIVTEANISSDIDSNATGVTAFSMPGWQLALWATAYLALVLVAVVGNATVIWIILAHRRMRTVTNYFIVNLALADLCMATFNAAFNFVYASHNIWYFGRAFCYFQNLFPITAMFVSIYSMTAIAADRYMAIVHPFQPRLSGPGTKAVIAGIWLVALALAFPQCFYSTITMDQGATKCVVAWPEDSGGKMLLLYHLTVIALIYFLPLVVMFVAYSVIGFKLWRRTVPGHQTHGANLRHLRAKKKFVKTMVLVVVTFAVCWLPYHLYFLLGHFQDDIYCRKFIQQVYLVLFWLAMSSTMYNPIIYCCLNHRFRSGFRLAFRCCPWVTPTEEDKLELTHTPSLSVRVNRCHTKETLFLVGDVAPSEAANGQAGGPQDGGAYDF

[8] = tested on: U-373 MG (Homo sapiens); experiment: In vitro inhibitory activity against P induced IL-6 secretion in U-373 MG Astrocytoma cells

Chain of Substance-P receptor (Homo sapiens, UniProt P25103) (P25103 whole entry): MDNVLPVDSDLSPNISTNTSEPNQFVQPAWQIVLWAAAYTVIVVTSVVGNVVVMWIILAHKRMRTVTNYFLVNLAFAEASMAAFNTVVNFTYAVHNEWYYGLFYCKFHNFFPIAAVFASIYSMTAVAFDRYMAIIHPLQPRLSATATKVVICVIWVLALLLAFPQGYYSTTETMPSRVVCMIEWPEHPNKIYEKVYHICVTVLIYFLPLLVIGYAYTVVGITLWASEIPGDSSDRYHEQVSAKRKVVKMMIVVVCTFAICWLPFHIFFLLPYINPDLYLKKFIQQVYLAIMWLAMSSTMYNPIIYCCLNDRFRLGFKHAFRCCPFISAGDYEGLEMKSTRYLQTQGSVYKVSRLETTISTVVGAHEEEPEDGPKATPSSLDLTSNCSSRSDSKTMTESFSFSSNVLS

IC50 [1] [nM]	SMILES	also measured
2.73	COc1ccccc1CN(CC(Cc1cccc2ccccc12)NC(=O)CN1CCN(c2ccccc2)CC1)C(C)=O (centres undefined)	–
51	COc1ccccc1CNCC(Cc1c[nH]c2ccccc12)NC(=O)CN1CCN(c2ccccc2)CC1 (centres undefined)	–
21.9	CC(=O)N(CC1CCCCC1)CC(Cc1c[nH]c2ccccc12)NC(=O)CN1CCN(c2ccccc2)CC1 (centres undefined)	–
474	COc1ccccc1CN(CC(NC(=O)CN1CCN(c2ccccc2)CC1)c1ccccc1)C(C)=O (centres undefined)	–
0.34	COc1ccccc1CN(CC(Cc1c[nH]c2ccccc12)NC(=O)CN1CCN(C2CCCCC2)CC1)C(C)=O (centres undefined)	–
159	CC(=O)N(Cc1ccccc1Cl)C[C@H](Cc1c[nH]c2ccccc12)NC(=O)CN1CCC(N2CCCCC2)CC1	–
3.2	CC(=O)N(Cc1ccccc1C)CC(Cc1c[nH]c2ccccc12)NC(=O)CN1CCN(c2ccccc2)CC1 (centres undefined)	–
2.2	CC(=O)N(Cc1ccccc1)CC(Cc1c[nH]c2ccccc12)NC(=O)CN1CCN(c2ccccc2)CC1 (centres undefined)	–
3	CC(=O)N(Cc1ccccc1[N+](=O)[O-])CC(Cc1c[nH]c2ccccc12)NC(=O)CN1CCN(c2ccccc2)CC1 (centres undefined)	–
149	CCCCN(CC(Cc1c[nH]c2ccccc12)NC(=O)CN1CCN(c2ccccc2)CC1)C(C)=O (centres undefined)	–
2.5	COc1ccc(CN(CC(Cc2c[nH]c3ccccc23)NC(=O)CN2CCN(c3ccccc3)CC2)C(C)=O)cc1 (centres undefined)	IC50 [3]: 1100 nM
80.9	COc1ccccc1CN(C[C@H](Cc1c[nH]c2ccccc12)NC(=O)CN1CCN(C2CCCCC2)CC1)C(C)=O	–
1.18	COc1ccccc1CN(CC(Cc1csc2ccccc12)NC(=O)CN1CCN(c2ccccc2)CC1)C(C)=O (centres undefined)	–
338	COc1ccccc1CN(CC(NC(=O)CN1CCN(c2ccccc2)CC1)c1ccc(Cl)c(Cl)c1)C(C)=O (centres undefined)	–
1.9	CC(=O)N(Cc1ccccc1Cl)CC(Cc1c[nH]c2ccccc12)NC(=O)CN1CCN(c2ccccc2)CC1 (centres undefined)	–
3	CNC(=O)N(Cc1ccccc1OC)CC(Cc1c[nH]c2ccccc12)NC(=O)CN1CCN(c2ccccc2)CC1 (centres undefined)	–
5.5	CCOC(=O)N(Cc1ccccc1OC)CC(Cc1c[nH]c2ccccc12)NC(=O)CN1CCN(c2ccccc2)CC1 (centres undefined)	–
3.2	CC(=O)N(Cc1ccccc1C(F)(F)F)CC(Cc1c[nH]c2ccccc12)NC(=O)CN1CCN(c2ccccc2)CC1 (centres undefined)	–
4.5	COc1ccccc1CN(CC(Cc1c[nH]c2ccccc12)NC(=O)CN1CCC(c2ccccc2)CC1)C(C)=O (centres undefined)	–
> 5000	COc1ccccc1CN(CCNC(=O)CN1CCN(c2ccccc2)CC1)C(C)=O	–
7.2	CSc1ccccc1CN(CC(Cc1c[nH]c2ccccc12)NC(=O)CN1CCN(c2ccccc2)CC1)C(C)=O (centres undefined)	–
> 5000	COc1ccccc1CN(CC(NC(=O)CN1CCN(c2ccccc2)CC1)C(C)C)C(C)=O (centres undefined)	–
4	COc1ccccc1CN(CC(Cc1c[nH]c2ccccc12)NC(=O)CN1CCN(c2ccccc2)CC1)S(C)(=O)=O (centres undefined)	–
0.18	COc1ccccc1CN(C[C@@H](Cc1c[nH]c2ccccc12)NC(=O)CN1CCN(C2CCCCC2)CC1)C(C)=O	IC50 [3]: 1.5 nM; IC50 [4]: 1.3 nM

IC50 [1] [nM]	SMILES	also measured
> 5000	CC(=O)N(CC(Cc1c[nH]c2ccccc12)NC(=O)CN1CCN(c2ccccc2)CC1)c1ccccc1 (centres undefined)	–
27	COc1ccccc1CN(CC(Cc1c[nH]c2ccccc12)NC(=O)CN1CCOCC1)C(C)=O (centres undefined)	–
33	COc1ccccc1CN(CC(Cc1c[nH]c2ccccc12)NC(=O)CN1CCCCC1)C(C)=O (centres undefined)	–
> 5000	CC(=O)N(C)CC(Cc1c[nH]c2ccccc12)NC(=O)CN1CCN(c2ccccc2)CC1 (centres undefined)	–
1.54	COc1ccccc1CN(CC(Cc1c[nH]c2ccccc12)NC(=O)CN1CCN(c2ccccc2)CC1)C(=O)CN(C)C (centres undefined)	IC50 [3]: 480 nM; IC50 [4]: 200 nM
2	COc1ccccc1CN(CC(Cc1c[nH]c2ccccc12)NC(=O)CN1CCN(c2ccccc2)CC1)C(=O)c1ccccc1 (centres undefined)	–
0.81	CCC(=O)N(Cc1ccccc1OC)CC(Cc1c[nH]c2ccccc12)NC(=O)CN1CCN(c2ccccc2)CC1 (centres undefined)	–
2.8	COc1ccccc1CN(CC(Cc1c[nH]c2ccccc12)NC(=O)CN1CCC(N(C)C)CC1)C(C)=O (centres undefined)	–
1.28	COC(=O)CC(=O)N(Cc1ccccc1OC)CC(Cc1c[nH]c2ccccc12)NC(=O)CN1CCN(c2ccccc2)CC1 (centres undefined)	–
–	COc1ccccc1CN(C[C@H](Cc1c[nH]c2ccccc12)NC(=O)CN1CCC(N2CCCCC2)CC1)C(C)=O	Ki [5]: 5600 nM; Kb [6]: 200 nM; Kb [7]: 20000 nM
3.1	COc1ccccc1CN(CC(Cc1c[nH]c2ccccc12)NC(=O)CN1CC=C(c2ccccc2)CC1)C(C)=O (centres undefined)	–
–	COc1ccccc1CN(C[C@@H](Cc1c[nH]c2ccccc12)NC(=O)CN1CCN(c2ccccc2)CC1)C(C)=O	Ki [5]: 0.48 nM; Ki [8]: 1.2 nM
126	CC(=O)N(CCc1ccccc1)CC(Cc1c[nH]c2ccccc12)NC(=O)CN1CCN(c2ccccc2)CC1 (centres undefined)	–
11	COc1ccccc1CN(CC(Cc1ccc2ccccc2c1)NC(=O)CN1CCN(c2ccccc2)CC1)C(C)=O (centres undefined)	–
–	COc1ccccc1CN(C[C@H](Cc1c[nH]c2ccccc12)NC(=O)CN1CCN(c2ccccc2)CC1)C(C)=O	Ki [5]: 630 nM; Ki [8]: 3500 nM; Kb [7]: 20000 nM
0.8	COc1ccccc1CN(C=O)CC(Cc1c[nH]c2ccccc12)NC(=O)CN1CCN(c2ccccc2)CC1 (centres undefined)	–
0.98	COc1ccccc1CN(CC(Cc1c[nH]c2ccccc12)NC(=O)CN1CCN(Cc2ccccc2)CC1)C(C)=O (centres undefined)	IC50 [2]: 0.88 nM; IC50 [3]: 16 nM
27.4	COc1ccccc1CN(CC(CC1CNc2ccccc21)NC(=O)CN1CCN(c2ccccc2)CC1)C(C)=O (centres undefined)	–
5.3	COc1ccccc1CN(CC(Cc1c[nH]c2ccccc12)NC(=O)CN1CCN(C)CC1)C(C)=O (centres undefined)	–
0.18	CC(=O)N(Cc1ccccc1Cl)CC(Cc1c[nH]c2ccccc12)NC(=O)CN1CCC(N2CCCCC2)CC1 (centres undefined)	–
85	CCN(Cc1ccccc1OC)CC(Cc1c[nH]c2ccccc12)NC(=O)CN1CCN(c2ccccc2)CC1 (centres undefined)	–
–	COc1ccccc1CN[C@H]1C2CCN(CC2)[C@H]1C(c1ccccc1)c1ccccc1 [CP-96345]	Ki [5]: 5.2 nM; Kb [6]: 2510 nM; Ki [8]: 4 nM; Kb [7]: 50100 nM
–	COc1ccccc1CN(C[C@@H](Cc1c[nH]c2ccccc12)NC(=O)CN1CCC(N2CCCCC2)CC1)C(C)=O [LANEPITANT]	Ki [5]: 1.3 nM; Kb [6]: 20000 nM; Ki [8]: 5.5 nM; Kb [7]: 20000 nM

SMILES	IC50 [1] [nM]	also measured
COc1ccccc1CC(=N)N1C[C@@H]2C(=O)CCC(c3ccccc3)(c3ccccc3)[C@@H]2C1	30	IC50 [2]: 32 nM; IC50 [3]: 6.7 nM; IC50 [4]: 8.7 nM

From ChEMBL document CHEMBL1129738, “3-Aryl-1,2-diacetamidopropane derivatives as novel and potent NK-1 receptor antagonists” (J Med Chem, 1996)
